These results are taken from ChEMBL document CHEMBL5380787, “Optimized M24B Aminopeptidase Inhibitors for CARD8 Inflammasome Activation” (J Med Chem, 2023).

Active and inactive are the calls of the source. The calls are words filed in the database; no cut-off is given here.

One data set deals with OCI-AML2. The experiment in a line: Induction of cell death in human OCI-AML2 cells assessed as increase in PI uptake at 6.25 uM incubated for 6 hrs by PI staining based fluorescence analysis. The format is functional. The gist of the method: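 PI flux assay. 2 × 10^4 MV4;11 (WT, CARD8−/− or CASP1−/−) or OCI-AML2 cells in RPMI were given compound at 6.25 μM plus PI at 10 μM final. Fluorescence (Ex/Em 535/617 nm) was read every 5 min at 37 °C for 6 h, baseline-corrected to DMSO and normalized to the maximum response. n = 3.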

Data set [1] is described as follows: Drug metabolism of the compound in human MV4-11 cells assessed as de-esterified metabolite formation by LC-MS analysis. The format is ADME, cell-based.
The test system of data set [2] is MV4-11. The data set can be described thus: Cytotoxicity against human MV4-11 cells assessed as reduction in cell viability at 0.015 to 100 uM incubated for 24 hrs by celltiter-glo assay. The conditions noted are these: dose 0.015-100 µM. The format is functional. The gist of the method:
(§1)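 MV4;11 cells (WT or CASP1−/−), grown in RPMI 1640 with 10% FBS at 37 °C, 5% CO2, plated 2000 cells/well, dosed by pintool across 100 μM to 15.2 nM in three-fold steps for 24 h. Viability by CellTiter-Glo luminescence after 2 min shaking and 10 min at 25 °C. IC50 as mean ± SEM of three biological replicates.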
For orientation: Cellular ATP, detected with luciferase, serves as a proxy for viable cell number.

Data set [3] concerns MV4-11. The experiment in a line: Cytotoxicity against CASP1 knockout human MV4-11 cells assessed as reduction in cell viability at 0.015 to 100 uM incubated for 24 hrs by celltiter-glo assay. The format is functional. The note with it: dose 0.015-100 µM. The gist of the method:
as §1

A short description of data set [4]: Drug metabolism in human MV4-11 cell culture supernatant assessed as (S)-1-((2S,3R)-3-amino-2-hydroxy-5-methylhexanoyl)pyrrolidine-2-carboxylic acid formation measured within 30 mins by LC-MS analysis. The format is ADME, cell-based. The note with it: mv4-11, 0.5 h.
Data set [5] in a line: Stability of the compound in human MV4-11 cells assessed as de-esterification by measuring parent compound remaining measured after 24 hrs by LC-MS analysis. The format is ADME, cell-based. The note with it: read-out: Stability. The gist of the method:
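Compound was incubated in conditioned medium from MV4;11 cells for 24 h at 37 °C, and LC/MS then measured intact ester remaining and the de-esterified free acid. n = 3, mean ± SEM.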

For `COC(=O)[C@H](CC(C)C)NC(=O)[C@@H]1CCCN1C(=O)[C@@H](O)[C@H](N)CC(C)C`, in the data set on OCI-AML2, the outcome was Active. Moreover, the Drug metabolism result in data set [1] is reported as “Metabolite_Detected”.

`COC(=O)[C@@H]1CCCN1C(=O)[C@@H](O)[C@H](N)CC(C)C`: the Activity amounted to 28% in the data set on MV4-11 [2] and 95% in the data set on MV4-11 [3]. Further, the Drug metabolism entry in data set [4] is recorded as “Metabolite_Detected”. Also, in data set [5], the remaining at 24 h was 50%.
